According to ChEMBL document CHEMBL1165861, “Synthesis and biological evaluation of some pyrazolylpyrazolines as anti-inflammatory-antimicrobial agents” (2010):
≈ marks a conversion by molar mass, not a printed value.

Key:
Escherichia coli [1] = assay: Antimicrobial activity against Escherichia coli MTCC 51 after 24 hrs by broth microdilution assay; type: functional; conditions: MTCC 51, 24 h
Method in brief: (§1)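 MIC was determined by microplate dilution (microdilution) in Müller–Hinton broth, with ciprofloxacin as the reference drug.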

Rattus norvegicus [2] = assay: Antiinflammatory activity in Wistar albino rat assessed as inhibition of carrageenan-induced paw edema at 50 mg/kg, po administered 30 mins before carrageenan challenge measured after 120 mins relative to control; type: functional
Method in brief: (§2)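 Male Wistar albino rats (200–250 g) in groups of six, food withdrawn 12 h before and during the test. Compounds were dosed orally at 50 mg/kg; controls received tween 80 (95:5). After 30 min, 0.1 mL of 1% w/v carrageenan in saline was injected subplantar into the left hind paw. Plethysmometer volumes were taken initially and at 30–120 min. AI% is relative to control, mean ± SEM, ANOVA.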

Rattus norvegicus [3] = assay: Antiinflammatory activity in Wistar albino rat assessed as inhibition of carrageenan-induced paw edema at 50 mg/kg, po administered 30 mins before carrageenan challenge measured after 90 mins relative to control; type: functional; method in brief: as §2
Pseudomonas aeruginosa [4] = assay: Antimicrobial activity against Pseudomonas aeruginosa MTCC 741 after 24 hrs by broth microdilution assay; type: functional; conditions: MTCC 741, 24 h; method in brief: as §1
Rattus norvegicus [5] = assay: Antiinflammatory activity in Wistar albino rat assessed as inhibition of carrageenan-induced paw edema at 50 mg/kg, po administered 30 mins before carrageenan challenge measured after 60 mins relative to control; type: functional; method in brief: as §2
Escherichia coli [6] = assay: Antimicrobial activity against Escherichia coli MTCC 51 at 4 mg/ml after 24 hrs by agar diffusion method; type: functional; conditions: MTCC 51, 24 h, read-out: DIZ
Method in brief: (§3)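 Agar well diffusion: seeded agar plates swabbed with inoculum and left 15 min for adsorption, then 8 mm wells bored and loaded. Incubation 37 °C for 24 h. Inhibition zone diameter measured in mm with a zone reader. DMSO medium served as negative control and ciprofloxacin as positive control. Triplicates.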

Staphylococcus aureus [7] = assay: Antimicrobial activity against Staphylococcus aureus MTCC 3160 at 4 mg/ml after 24 hrs by agar diffusion method; type: functional; conditions: MTCC 3160, 24 h, read-out: DIZ; method in brief: as §3
Rattus norvegicus [8] = assay: Antiinflammatory activity in Wistar albino rat assessed as inhibition of carrageenan-induced paw edema at 50 mg/kg, po administered 30 mins before carrageenan challenge measured after 30 mins relative to control; type: functional; method in brief: as §2
Bacillus subtilis [9] = assay: Antimicrobial activity against Bacillus subtilis MTCC 121 at 4 mg/ml after 24 hrs by agar diffusion method; type: functional; conditions: MTCC 121, 24 h, read-out: DIZ; method in brief: as §3
Staphylococcus aureus [10] = assay: Antimicrobial activity against Staphylococcus aureus MTCC 3160 after 24 hrs by broth microdilution assay; type: functional; conditions: MTCC 3160, 24 h; method in brief: as §1
Pseudomonas aeruginosa [11] = assay: Antimicrobial activity against Pseudomonas aeruginosa MTCC 741 at 4 mg/ml after 24 hrs by agar diffusion method; type: functional; conditions: MTCC 741, 24 h, read-out: DIZ; method in brief: as §3
Bacillus subtilis [12] = assay: Antimicrobial activity against Bacillus subtilis MTCC 121 after 24 hrs by broth microdilution assay; type: functional; conditions: MTCC 121, 24 h; method in brief: as §1
Rattus norvegicus [13] = organism: Rattus norvegicus; assay: animal or person; conditions: Wistar albino, po, read-out: INH
Rattus norvegicus [14] = organism: Rattus norvegicus; assay: animal or person; conditions: Wistar albino, po, read-out: INH; remark: listed apart in the source
Rattus norvegicus [15] = organism: Rattus norvegicus; assay: animal or person; conditions: Wistar albino, po, read-out: INH; remark: listed apart in the source
Rattus norvegicus [16] = organism: Rattus norvegicus; assay: animal or person; conditions: Wistar albino, po, read-out: INH; remark: listed apart in the source

| SMILES | MIC (Escherichia coli [1]) [µg/mL] | inhibition in vivo at 50 mg/kg (Rattus norvegicus [2]) [%] | inhibition in vivo at 50 mg/kg (Rattus norvegicus [3]) [%] | MIC (Pseudomonas aeruginosa [4]) [µg/mL] | inhibition in vivo at 50 mg/kg (Rattus norvegicus [5]) [%] | zone of inhibition at 4000 µg/mL (Escherichia coli [6]) [mm] | zone of inhibition at 4000 µg/mL (Staphylococcus aureus [7]) [mm] | inhibition in vivo at 50 mg/kg (Rattus norvegicus [8]) [%] | zone of inhibition at 4000 µg/mL (Bacillus subtilis [9]) [mm] | MIC (Staphylococcus aureus [10]) [µg/mL] | zone of inhibition at 4000 µg/mL (Pseudomonas aeruginosa [11]) [mm] | MIC (Bacillus subtilis [12]) [µg/mL] | inhibition in vivo at 4 mg/kg (Rattus norvegicus [13]) [%] | inhibition in vivo at 4 mg/kg (Rattus norvegicus [14]) [%] | inhibition in vivo at 4 mg/kg (Rattus norvegicus [15]) [%] | inhibition in vivo at 4 mg/kg (Rattus norvegicus [16]) [%] |
| --- | --- | --- | --- | --- | --- | --- | --- | --- | --- | --- | --- | --- | --- | --- | --- | --- |
| NS(=O)(=O)c1ccc(N2N=C(c3ccc(F)cc3)CC2c2cn(-c3ccccc3)nc2-c2ccc(Br)cc2)cc1 (stereo not drawn) | 128 (≈ 208 µM) | 15 | 17 | 128 (≈ 208 µM) | 26 | 9.33 | 10 | 13 | 11 | 64 (≈ 104 µM) | 9.33 | 64 (≈ 104 µM) |  |  |  |  |
| Cc1ccc(-c2nn(-c3ccccc3)cc2C2CC(c3ccccc3)=NN2c2ccc(S(N)(=O)=O)cc2)cc1 (stereo not drawn) | 64 (≈ 120 µM) | 16 | 22 | 128 (≈ 240 µM) | 14 | 11.7 | 16 | 18 | 11 | 32 (≈ 60 µM) | 9.33 | 64 (≈ 120 µM) |  |  |  |  |
| NS(=O)(=O)c1ccc(N2N=C(c3ccc(F)cc3)CC2c2cn(-c3ccccc3)nc2-c2ccc(F)cc2)cc1 (stereo not drawn) | 32 (≈ 57.6 µM) | 9 | 16 | 32 (≈ 57.6 µM) | 8 | 10.7 | 21 | 18 | 10.7 | 16 (≈ 28.8 µM) | 19.3 | 16 (≈ 28.8 µM) |  |  |  |  |
| NS(=O)(=O)c1ccc(N2N=C(c3ccc(Br)cc3)CC2c2cn(-c3ccccc3)nc2-c2ccccc2)cc1 (stereo not drawn) | 64 (≈ 107 µM) | 23 | 22 | 128 (≈ 214 µM) | 23 | 11.7 | 17 | 7 | 11.3 | 32 (≈ 53.5 µM) | 9.66 | 64 (≈ 107 µM) |  |  |  |  |
| NS(=O)(=O)c1ccc(N2N=C(c3ccc(F)cc3)CC2c2cn(-c3ccccc3)nc2-c2ccccc2)cc1 (stereo not drawn) | 16 (≈ 29.8 µM) | 15 | 23 | 32 (≈ 59.5 µM) | 25 | 21.7 | 23.7 | 22 | 23.3 | 8 (≈ 14.9 µM) | 17.7 | 8 (≈ 14.9 µM) |  |  |  |  |
| Cc1ccc(-c2nn(-c3ccccc3)cc2C2CC(c3ccc(F)cc3)=NN2c2ccc(S(N)(=O)=O)cc2)cc1 (stereo not drawn) | 64 (≈ 116 µM) | 32 | 34 | 64 (≈ 116 µM) | 43 | 11.7 | 16.7 | 30 | 16.3 | 32 (≈ 58 µM) | 11 | 32 (≈ 58 µM) |  |  |  |  |
| Cc1ccc(C2=NN(c3ccc(S(N)(=O)=O)cc3)C(c3cn(-c4ccccc4)nc3-c3ccccc3)C2)cc1 (stereo not drawn) | 64 (≈ 120 µM) | 26 | 27 | 64 (≈ 120 µM) | 17 | 11.7 | 16.3 | 5 | 17 | 32 (≈ 60 µM) | 11.7 | 32 (≈ 60 µM) |  |  |  |  |
| O=C(O)c1cn(C2CC2)c2cc(N3CCNCC3)c(F)cc2c1=O [CIPROFLOXACIN] |  |  |  | 4 (≈ 12.1 µM) |  | 28.6 | 32.6 |  | 29.2 | 2 (≈ 6.04 µM) | 28 | 2 (≈ 6.04 µM) |  |  |  |  |
| CS(=O)(=O)Nc1ccc([N+](=O)[O-])cc1Oc1ccccc1 [NIMESULIDE] |  |  |  |  |  |  |  |  |  |  |  |  | 43 | 37 | 45 | 36 |
| NS(=O)(=O)c1ccc(N2N=C(c3ccccc3)CC2c2cn(-c3ccccc3)nc2-c2ccc(Br)cc2)cc1 (stereo not drawn) | 32 (≈ 53.5 µM) | 32 | 38 | 32 (≈ 53.5 µM) | 26 | 17.3 | 24 | 16 | 23.7 | 8 (≈ 13.4 µM) | 17.3 | 8 (≈ 13.4 µM) |  |  |  |  |
| Cc1ccc(C2=NN(c3ccc(S(N)(=O)=O)cc3)C(c3cn(-c4ccccc4)nc3-c3ccc(C)cc3)C2)cc1 (stereo not drawn) | 64 (≈ 117 µM) | 9 | 16 | 128 (≈ 234 µM) | 19 | 10.7 | 16.7 | 18 | 10.7 | 32 (≈ 58.4 µM) | 9.33 | 64 (≈ 117 µM) |  |  |  |  |
| NS(=O)(=O)c1ccc(N2N=C(c3ccccc3)CC2c2cn(-c3ccccc3)nc2-c2ccc(F)cc2)cc1 (stereo not drawn) | 32 (≈ 59.5 µM) | 23 | 22 | 32 (≈ 59.5 µM) | 14 | 17.3 | 23.3 | 18 | 11.7 | 16 (≈ 29.8 µM) | 17.3 | 16 (≈ 29.8 µM) |  |  |  |  |
| NS(=O)(=O)c1ccc(N2N=C(c3ccccc3)CC2c2cn(-c3ccccc3)nc2-c2ccccc2)cc1 (stereo not drawn) | 64 (≈ 123 µM) | 1 | 10 | 64 (≈ 123 µM) | 4 | 11.7 | 17.7 | 5 | 18.7 | 32 (≈ 61.6 µM) | 10.7 | 32 (≈ 61.6 µM) |  |  |  |  |
